Converted amounts (≈) assume the structure as drawn. “And” between values parts separate entries of the source, which are not always exact repeats. Equal entries are not always repeated.
Columns and labels:
Type in all cases: functional, cell-based
Details in all cases: Homo sapiens
T-24 [1] = experiment: Tested for cytotoxicity against antigen negative T-24 bladder carcinoma cells of conjugate H1.11 (Type H1: MSR-33)
Method in brief: (§1)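 Cytotoxicity was measured as inhibition of [75Se]selenomethionine uptake in a microplate assay, with cells incubated continuously with drug or conjugate. Antigen-positive 791T osteosarcoma cells carry about 6 × 10⁵ antigens/cell; T-24 bladder carcinoma cells carry about 3–5% of that level. Both lines were grown as monolayers in Eagle's MEM with 10% newborn calf serum and passaged using trypsin (0.25%)/EDTA (0.5%).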

T-24 [2] = experiment: Tested for cytotoxicity against antigen negative T-24 bladder carcinoma cells having only 3-5% antigen expression; method in brief: as §1
791T cell line [3] = experiment: Tested for cytotoxicity against antigen positive 791T osteosarcoma cells […]; method in brief: as §1
791T cell line [4] = experiment: Tested for cytotoxicity against antigen positive 791T osteosarcoma cells of conjugate H1.11 (Type H1: MSR-33); method in brief: as §1
T-24 [5] = experiment: Tested for cytotoxicity against antigen negative T-24 bladder carcinoma cells of conjugate AH1.11 (Type H1: MSR-33); method in brief: as §1
791T cell line [6] = experiment: Tested for cytotoxicity against antigen positive 791T osteosarcoma cells of conjugate AH1.11 (Type H1: MSR-33); method in brief: as §1
C170 = experiment: Tested for cytotoxicity against C170 colorectal carcinoma cell line by [75Se]selenomethionine uptake assay, in vitro
791T cell line [7] = experiment: Tested for cytotoxicity against antigen positive 791T osteosarcoma cells […]; <20% inhibition achieved; method in brief: as §1
T-24 [8] = experiment: Tested for cytotoxicity against antigen negative T-24 bladder carcinoma cells having only 3-5% antigen expression; <20% inhibition achieved; method in brief: as §1
T-24 [9] = experiment: Tested for cytotoxicity against antigen negative T-24 bladder carcinoma cells of conjugate H1.11 (Type H2: MSR-26); method in brief: as §1
791T cell line [10] = experiment: Tested for cytotoxicity against antigen positive 791T osteosarcoma cells of conjugate AH1.11 (Type H2: MSR-26); method in brief: as §1
T-24 [11] = experiment: Tested for cytotoxicity against antigen negative T-24 bladder carcinoma cells of conjugate AH1.11 (Type H2: MSR-26); method in brief: as §1
791T cell line [12] = experiment: Tested for cytotoxicity against antigen positive 791T osteosarcoma cells of conjugate H1.11 (Type H2: MSR-26) (less than 20% inhibition achieved); method in brief: as §1
791T cell line [13] = experiment: Tested for cytotoxicity against antigen positive 791T osteosarcoma cells […] (49% inhibition achieved at 100 micro g/mL)
791T cell line [14] = experiment: Tested for cytotoxicity against antigen positive 791T osteosarcoma cells of conjugate H1.11 (Type H2: MSR-26); method in brief: as §1
T-24 [15] = experiment: Tested for cytotoxicity against antigen negative T-24 bladder carcinoma cells of conjugate H1.11 (Type H3: MSR-28); <20% inhibition achieved; method in brief: as §1
T-24 [16] = experiment: Tested for cytotoxicity against antigen negative T-24 bladder carcinoma cells of conjugate AH1.11 (Type H3: MSR-28); 20%-40% inhibition achieved; method in brief: as §1
791T cell line [17] = experiment: Tested for cytotoxicity against antigen positive 791T osteosarcoma cells of conjugate H1.11 (Type H3: MSR-28); <20% inhibition achieved; method in brief: as §1
791T cell line [18] = experiment: Tested for cytotoxicity against antigen positive 791T osteosarcoma cells of conjugate AH1.11 (Type H3: MSR-28); <20% inhibition achieved; method in brief: as §1

SMILES: O=C(O)CCC(=O)NC[C@H]1O[C@@H](n2cc(F)c(=O)[nH]c2=O)C[C@@H]1O
- IC50 (T-24 [1]): 5.7 µg/mL and 16.6 µM
- IC50 (T-24 [2]): 21 µg/mL and 62 µM
- IC50 (791T cell line [3]): > 100 µg/mL and > 290 µM
- IC50 (791T cell line [4]): 7.1 µg/mL and 20.6 µM
- IC50 (T-24 [5]): 0.4 µg/mL and 1.1 µM
- IC50 (791T cell line [6]): 0.4 µg/mL and 1.1 µM

SMILES: NC[C@H]1O[C@@H](n2cc(F)c(=O)[nH]c2=O)C[C@@H]1O
- IC50 (C170): 26 µg/mL and 107 µM

SMILES: O=c1[nH]c(=O)n([C@H]2C[C@H](O)[C@@H](CO)O2)cc1F [FLOXURIDINE]
- IC50 (T-24 [2]): 1 µg/mL and 4.1 µM
- IC50 (791T cell line [3]): 0.8 µg/mL and 3.2 µM
- IC50 (C170): 0.1 µg/mL and 400 nM

SMILES: O=C(O)[C@H]1O[C@@H](n2cc(F)c(=O)[nH]c2=O)C[C@@H]1O
- IC50 (C170): 10 µg/mL and 41 µM

SMILES: CCOC(=O)c1ccc(NC(=O)[C@H]2O[C@@H](n3cc(F)c(=O)[nH]c3=O)C[C@@H]2O)cc1
- IC50 (791T cell line [7]): > 100 µg/mL and > 300 µM
- IC50 (T-24 [8]): > 100 µg/mL and > 300 µM

SMILES: CCOC(=O)CCC(=O)NC[C@H]1O[C@@H](n2cc(F)c(=O)[nH]c2=O)C[C@@H]1O
- IC50 (T-24 [2]): > 100 µg/mL and > 280 µM
- IC50 (791T cell line [3]): > 100 µg/mL and > 280 µM

SMILES: CCCCNC(=O)/C=C/C(=O)NC[C@H]1O[C@@H](n2cc(F)c(=O)[nH]c2=O)C[C@@H]1O
- IC50 (T-24 [2]): > 100 µg/mL and > 300 µM
- IC50 (791T cell line [3]): > 100 µg/mL and > 300 µM

SMILES: O=C(O)/C=C/C(=O)NC[C@H]1O[C@@H](n2cc(F)c(=O)[nH]c2=O)C[C@@H]1O
- IC50 (T-24 [9]): > 10 µg/mL and > 30 µM
- IC50 (791T cell line [10]): > 0.5 µg/mL and > 1.5 µM
- IC50 (T-24 [11]): > 0.5 µg/mL and > 1.5 µM
- IC50 (791T cell line [12]): > 10 µg/mL
- IC50 (T-24 [2]): 79 µg/mL and 231 µM
- IC50 (791T cell line [13]): 320 µM
- IC50 (791T cell line [3]): 110 µg/mL (≈ 320 µM)
- IC50 (791T cell line [14]): > 30 µM

SMILES: O=C(O)c1ccc(NC(=O)[C@H]2O[C@@H](n3cc(F)c(=O)[nH]c3=O)C[C@@H]2O)cc1
- IC50 (791T cell line [7]): > 100 µg/mL and > 300 µM
- IC50 (T-24 [15]): > 3 µg/mL and > 7.9 µM
- IC50 (T-24 [16]): > 1 µg/mL and > 2.6 µM
- IC50 (791T cell line [17]): > 3 µg/mL and > 7.9 µM
- IC50 (T-24 [2]): 100 µg/mL and 263 µM
- IC50 (791T cell line [18]): > 1 µg/mL and > 2.6 µM

SMILES: O=c1[nH]cc(F)c(=O)[nH]1 [FLUOROURACIL]
- IC50 (T-24 [2]): 0.5 µg/mL and 4.1 µM
- IC50 (791T cell line [3]): 0.7 µg/mL and 5.5 µM
- IC50 (C170): 0.3 µg/mL and 2 µM
